Values belong to the molecule of their own block, whether it stands above or below them. Calls of active or inactive are those of the source. No cut-off for these calls is given here.
How the values were obtained:
[1] = biological target: T1, Seed linoleate 13S-lipoxygenase-1 (Glycine max, UniProt P08170); test: Inhibition of soybean lipoxygenase-1 assessed as formation of 13-HPOD from linoleic acid preincubated for 10 mins measured by real-time spectrophotometric analysis
T1 sequence (P08170 whole entry): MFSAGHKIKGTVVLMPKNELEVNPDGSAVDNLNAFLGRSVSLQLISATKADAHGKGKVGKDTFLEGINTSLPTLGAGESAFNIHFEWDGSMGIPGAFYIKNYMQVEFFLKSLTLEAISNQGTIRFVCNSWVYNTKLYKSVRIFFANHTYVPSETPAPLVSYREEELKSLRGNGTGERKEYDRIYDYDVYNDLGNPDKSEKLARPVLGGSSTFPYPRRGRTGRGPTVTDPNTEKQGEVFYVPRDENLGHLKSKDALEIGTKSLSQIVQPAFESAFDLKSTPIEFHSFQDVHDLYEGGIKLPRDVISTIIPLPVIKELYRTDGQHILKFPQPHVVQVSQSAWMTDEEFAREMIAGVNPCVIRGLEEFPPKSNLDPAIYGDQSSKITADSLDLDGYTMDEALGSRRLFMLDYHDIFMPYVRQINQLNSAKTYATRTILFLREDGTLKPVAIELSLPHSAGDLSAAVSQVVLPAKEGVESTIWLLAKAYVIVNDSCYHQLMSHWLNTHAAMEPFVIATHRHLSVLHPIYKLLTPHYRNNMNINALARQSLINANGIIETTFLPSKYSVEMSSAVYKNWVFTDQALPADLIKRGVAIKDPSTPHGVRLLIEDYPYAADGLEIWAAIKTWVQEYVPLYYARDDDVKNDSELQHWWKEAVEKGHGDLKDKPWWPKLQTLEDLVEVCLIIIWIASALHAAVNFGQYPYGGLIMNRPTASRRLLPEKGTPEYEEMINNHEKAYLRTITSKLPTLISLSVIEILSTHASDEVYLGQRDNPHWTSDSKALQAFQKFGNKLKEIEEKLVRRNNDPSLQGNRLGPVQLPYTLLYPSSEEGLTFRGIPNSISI

[2] = biological target: T2, Probable linoleate 9S-lipoxygenase 5 (Solanum tuberosum) (UniProt Q43191); test: Inhibition of potato 5-lipoxygenase assessed as residual activity preincubated for 10 mins measured by real-time spectrophotometric analysis
T2 sequence (whole entry): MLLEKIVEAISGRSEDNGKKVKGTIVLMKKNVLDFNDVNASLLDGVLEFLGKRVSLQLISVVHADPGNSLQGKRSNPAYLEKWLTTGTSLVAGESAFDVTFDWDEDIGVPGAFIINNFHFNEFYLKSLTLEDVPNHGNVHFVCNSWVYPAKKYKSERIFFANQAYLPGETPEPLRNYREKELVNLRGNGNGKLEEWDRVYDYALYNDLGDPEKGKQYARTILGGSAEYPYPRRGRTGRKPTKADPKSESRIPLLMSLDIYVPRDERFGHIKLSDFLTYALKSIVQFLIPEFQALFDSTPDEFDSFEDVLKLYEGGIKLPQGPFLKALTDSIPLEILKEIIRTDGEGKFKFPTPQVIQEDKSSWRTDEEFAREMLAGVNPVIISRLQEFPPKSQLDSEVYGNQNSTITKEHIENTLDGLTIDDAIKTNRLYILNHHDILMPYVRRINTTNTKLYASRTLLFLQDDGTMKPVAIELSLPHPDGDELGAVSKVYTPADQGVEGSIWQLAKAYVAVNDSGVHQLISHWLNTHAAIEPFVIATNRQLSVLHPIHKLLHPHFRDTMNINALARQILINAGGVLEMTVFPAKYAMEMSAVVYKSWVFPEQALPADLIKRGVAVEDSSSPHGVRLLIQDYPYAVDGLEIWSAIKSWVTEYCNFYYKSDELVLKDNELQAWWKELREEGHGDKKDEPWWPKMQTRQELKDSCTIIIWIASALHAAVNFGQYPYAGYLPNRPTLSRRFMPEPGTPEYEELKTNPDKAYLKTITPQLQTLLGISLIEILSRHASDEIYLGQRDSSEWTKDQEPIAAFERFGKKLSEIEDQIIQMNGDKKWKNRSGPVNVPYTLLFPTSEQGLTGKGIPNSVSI
Procedure, shortened: (§1)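 Single-concentration screen against soybean LOX-1 and potato 5-LOX. Enzyme preincubated 10 min with 50 µM compound. Formation of conjugated diene 13-HPOD from linoleic acid followed spectrophotometrically in real time. Residual activity given as percent of blank without inhibitor. Average of three independent experiments with standard deviations.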

[3] = biological target: T2, Probable linoleate 9S-lipoxygenase 5 (Solanum tuberosum); test: Activation of potato 5-lipoxygenase assessed as residual activity at 50 uM preincubated for 10 mins measured by real-time spectrophotometric analysis relative to untreated control
Procedure, shortened: as §1

[4] = biological target: T3, Seed linoleate 13S-lipoxygenase-1 (Glycine max) (UniProt P08170); test: Inhibition of soybean lipoxygenase-1 assessed as formation of 13-HPOD from linoleic acid preincubated for 10 mins measured by real-time spectrophotometric analysis
T3 sequence (whole entry): T1 sequence (P08170 whole entry)

[5] = biological target: T2, Probable linoleate 9S-lipoxygenase 5 (Solanum tuberosum); test: Activation of potato 5-lipoxygenase assessed as increase in residual activity preincubated for 10 mins measured by real-time spectrophotometric analysis by Lineweaver-Burk plot
Procedure, shortened: (§2)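 Potato 5-LOX kinetics: enzyme preincubated without activator or with activator at 12.5, 25 and 50 µM. Conjugated diene formation from linoleic acid followed spectrophotometrically in real time, in 0.1 M phosphate buffer pH 6.3. Lineweaver–Burk plots drawn. K_A, α and β derived from re-plots of 1/Δslope and 1/Δintercept using the non-essential activation equation. n=3, ±S.D.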

[6] = biological target: T2, Probable linoleate 9S-lipoxygenase 5 (Solanum tuberosum); test: Activation of potato 5-lipoxygenase assessed as increase in enzyme catalytic rate preincubated for 10 mins measured by real-time spectrophotometric analysis relative to untreated control
Procedure, shortened: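 Non-essential activation analysis of potato 5-LOX in 0.1 M phosphate buffer pH 6.3. Linoleic acid conversion read spectrophotometrically after preincubation with 0, 12.5, 25 or 50 µM activator. β, the change in catalytic constant, is taken from the re-plot of 1/Δintercept from Lineweaver–Burk plots. Three independent experiments.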

[7] = biological target: T2, Probable linoleate 9S-lipoxygenase 5 (Solanum tuberosum); test: Activation of potato 5-lipoxygenase assessed as increase in residual activity preincubated for 10 mins measured by real-time spectrophotometric analysis
Procedure, shortened: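 Potato 5-LOX in 0.1 M phosphate buffer pH 6.3, preincubated with a range of activator concentrations or without compound (control). Formation of […] from linoleic acid monitored spectrophotometrically in real time. Activity expressed against control. Mean of three independent experiments ±S.D.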

[8] = biological target: T2, Probable linoleate 9S-lipoxygenase 5 (Solanum tuberosum); test: Activation of potato 5-lipoxygenase assessed as binding constant for substrate bound enzyme preincubated for 10 mins measured by real-time spectrophotometric analysis by Lineweaver-Burk plot
Procedure, shortened: as §2

[9] = Critical micelles concentration of the compound in 0.1 M phosphate buffer at pH 6.3; assay type: physicochemical
Procedure, shortened: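 Surface tension measured against log concentration in 0.1 M phosphate buffer pH 6.3 at 25 °C (potato 5-LOX assay conditions). CMC read from the plot.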

[10] = biological target: T1, Seed linoleate 13S-lipoxygenase-1; test: Inhibition of soybean lipoxygenase-1 assessed as inhibition constant for enzyme-inhibitor complex by Lineweaver-Burk plot
Procedure, shortened: (§3)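 SLO-1 conversion of linoleic acid monitored spectrophotometrically in 0.2 M borate buffer pH 9.0 with no inhibitor or after preincubation with 6 or 11 µM inhibitor. Vmax and Km (apparent) taken from Lineweaver–Burk intercepts. Ki (free enzyme) and K'i (substrate-bound enzyme) calculated with a mixed-inhibition model. n=3, ±S.D.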

[11] = Critical micelles concentration of the compound in 0.2 M borate buffer at pH 9; assay type: physicochemical
Procedure, shortened: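 Surface tension plotted against log concentration in 0.2 M borate buffer pH 9.0 at 19 °C (SLO-1 assay conditions). CMC read from the plot.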

[12] = biological target: T1, Seed linoleate 13S-lipoxygenase-1; test: Inhibition of soybean lipoxygenase-1 assessed as inhibition constant for enzyme-substrate-inhibitor complex by Lineweaver-Burk plot
Procedure, shortened: as §3

[13] = biological target: T2, Probable linoleate 9S-lipoxygenase 5 (Solanum tuberosum); conditions: 50 uM
[14] = biological target: T2, Probable linoleate 9S-lipoxygenase 5 (Solanum tuberosum); conditions: 6 uM

- IC50 [1]: 58.5 µM
- inhibition [2]: inactive
Structure (SMILES): O=C(O)c1c(O)cc(O)cc1CCc1ccc(Cc2nc3ccccc3o2)cc1

- Activity [3]: Active
- fold change (FC) [3]: 3
Structure (SMILES): CCCCCCCc1ccc(CCc2cccc(O)c2C(=O)O)cc1

- inhibition [4]: inactive
Structure (SMILES): CCCCCCCCCCCCCCCc1cccc(O)c1C(=O)OC

- inhibition [4]: Active
- inhibition [2]: inactive
Structure (SMILES): O=C(O)c1c(O)cccc1CCc1ccc2nc(-c3ccccc3)oc2c1

- IC50 [1]: 55.4 µM
- Ka [5]: 1.8 mM
- fold change (FC) [6]: 1.4
- Activity [3]: Active
- fold change (FC) [3]: 3
- Activity [7]: Dose-dependent effect
- Ka [8]: 24 µM
- CMC [9]: 208 µM
Structure (SMILES): CCCCCCCCCCCCCCOc1cccc(O)c1C(=O)O

- inhibition [4]: Active
- inhibition [2]: inactive
Structure (SMILES): CCCCCCCCCCCCCCCc1cc(O)cc(O)c1C(=O)O

- IC50 [1]: 11.1 µM
- Ki [10]: 9.8 µM
- inhibition [2]: inactive
- CMC [11]: 436 µM
- Ki [12]: 15.7 µM
Structure (SMILES): CCCCCCCc1ccc(CCc2cc(O)cc(O)c2C(=O)O)cc1

- inhibition [13]: 50%
- inhibition [14]: 30%
- CMC [11]: 390 µM
Structure (SMILES): CCCCCCCCCCCCCCCc1cccc(O)c1C(=O)O [ANACARDIC ACID]

From ChEMBL document CHEMBL2203161 (Bioorg Med Chem, 2012)
